Source: ChEMBL document CHEMBL1141056, “Aqua mediated synthesis of substituted 2-amino-4H-chromenes and in vitro study as antibacterial agents” (Bioorg Med Chem Lett, 2005)

Experiments:
Assay type in all cases: functional, organism-based
Escherichia coli [1] = assay: Antibacterial activity against Escherichia coli (ATCC 25922) at concentration 0.5 uM/ml in dimethylformamide, + = resistant
Outline: (§1)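 Broth microdilution MIC per NCCLS standard protocol. Compounds dissolved in DMF and doubling-diluted in Mueller Hinton broth across 0.5–128 µg/ml; ampicillin run alongside. Inoculum adjusted to McFarland 0.5 and diluted to approx. 5×10^5 cfu/ml final per well. Plates held overnight at 37 °C. Growth scored per concentration: + resistant, − susceptible. Each plate carried broth+inoculum and broth-only control wells.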

Escherichia coli [2] = assay: Antibacterial activity against Escherichia coli (ATCC 25922) at concentration 1.0 uM/ml in dimethylformamide, + = resistant; outline: as §1
Escherichia coli [3] = assay: Antibacterial activity against Escherichia coli (ATCC 25922) at concentration 2.0 uM/ml in dimethylformamide, + = resistant; outline: as §1
Staphylococcus aureus [4] = assay: Antibacterial activity against Staphylococcus aureus (ATCC 25923) at concentration 0.5 uM/ml in dimethylformamide, + = resistant; outline: as §1
Staphylococcus aureus [5] = assay: Antibacterial activity against Staphylococcus aureus (ATCC 25923) at concentration 1.0 uM/ml in dimethylformamide, + = resistant; outline: as §1
Staphylococcus aureus [6] = assay: Antibacterial activity against Staphylococcus aureus (ATCC 25923) at concentration 2.0 uM/ml in dimethylformamide, + = resistant; outline: as §1
Staphylococcus aureus [7] = assay: Antibacterial activity against Staphylococcus aureus (ATCC 25923) at concentration 4.0 uM/ml in dimethylformamide, + = resistant; outline: as §1
Pseudomonas aeruginosa [8] = assay: Antibacterial activity against Pseudomonas aeruginosa (ATCC 27853) at concentration 0.5 uM/ml in dimethylformamide, + = resistant; outline: as §1
Pseudomonas aeruginosa [9] = assay: Antibacterial activity against Pseudomonas aeruginosa (ATCC 27853) at concentration 1.0 uM/ml in dimethylformamide, + = resistant; outline: as §1
Pseudomonas aeruginosa [10] = assay: Antibacterial activity against Pseudomonas aeruginosa (ATCC 27853) at concentration 2.0 uM/ml in dimethylformamide, + = resistant; outline: as §1
Pseudomonas aeruginosa [11] = assay: Antibacterial activity against Pseudomonas aeruginosa (ATCC 27853) at concentration 4.0 uM/ml in dimethylformamide, + = resistant; outline: as §1
Escherichia coli [12] = assay: Antibacterial activity against Escherichia coli (ATCC 25922) at concentration 4.0 uM/ml in dimethylformamide, + = resistant; outline: as §1
Escherichia coli [13] = assay: Antibacterial activity against Escherichia coli (ATCC 25922) at concentration 8.0 uM/ml in dimethylformamide, + = resistant; outline: as §1
Escherichia coli [14] = assay: Antibacterial activity against Escherichia coli (ATCC 25922) at concentration 16.0 uM/ml in dimethylformamide, + = resistant; outline: as §1
Escherichia coli [15] = assay: Antibacterial activity against Escherichia coli (ATCC 25922) at concentration 32.0 uM/ml in dimethylformamide, + = resistant; outline: as §1
Escherichia coli [16] = assay: Antibacterial activity against Escherichia coli (ATCC 25922) at concentration 64.0 uM/ml in dimethylformamide, + = resistant; outline: as §1
Staphylococcus aureus [17] = assay: Antibacterial activity against Staphylococcus aureus (ATCC 25923) at concentration 8.0 uM/ml in dimethylformamide, + = resistant; outline: as §1
Pseudomonas aeruginosa [18] = assay: Antibacterial activity against Pseudomonas aeruginosa (ATCC 27853) at concentration 8.0 uM/ml in dimethylformamide, + = resistant; outline: as §1
Staphylococcus aureus [19] = assay: Antibacterial activity against Staphylococcus aureus (ATCC 25923) at concentration 16.0 uM/ml in dimethylformamide, + = resistant; outline: as §1
Staphylococcus aureus [20] = assay: Antibacterial activity against Staphylococcus aureus (ATCC 25923) at concentration 32.0 uM/ml in dimethylformamide, + = resistant; outline: as §1
Staphylococcus aureus [21] = assay: Antibacterial activity against Staphylococcus aureus (ATCC 25923) at concentration 64.0 uM/ml in dimethylformamide, + = resistant; outline: as §1
Pseudomonas aeruginosa [22] = assay: Antibacterial activity against Pseudomonas aeruginosa (ATCC 27853) at concentration 16.0 uM/ml in dimethylformamide, + = resistant; outline: as §1
Pseudomonas aeruginosa [23] = assay: Antibacterial activity against Pseudomonas aeruginosa (ATCC 27853) at concentration 32.0 uM/ml in dimethylformamide, + = resistant; outline: as §1
Pseudomonas aeruginosa [24] = assay: Antibacterial activity against Pseudomonas aeruginosa (ATCC 27853) at concentration 64.0 uM/ml in dimethylformamide, + = resistant; outline: as §1
Staphylococcus aureus [25] = assay: Antibacterial activity against Staphylococcus aureus (ATCC 25923)i at concentration 32.0 uM/ml in dimethylformamide, + = resistant; outline: as §1

Measured: MIC

CC1(C)S[C@@H]2[C@H](NC(=O)[C@H](N)c3ccccc3)C(=O)N2[C@H]1C(=O)O
Resistant: Escherichia coli [1] | Escherichia coli [2] | Escherichia coli [3] | Staphylococcus aureus [4] | Staphylococcus aureus [5] | Staphylococcus aureus [6] | Staphylococcus aureus [7] | Pseudomonas aeruginosa [8] | Pseudomonas aeruginosa [9] | Pseudomonas aeruginosa [10] | Pseudomonas aeruginosa [11]

N#CC1=C(N)Oc2cc(O)ccc2C1c1ccccc1 (centres undefined)
not listed: Staphylococcus aureus [25]
Resistant: all other assays above

N#CC1=C(N)Oc2ccc3ccccc3c2C1c1ccc2c(c1)OCO2 (centres undefined)
not listed: Pseudomonas aeruginosa [24] | Staphylococcus aureus [25]
Resistant: all other assays above

N#CC1=C(N)Oc2ccc3ccccc3c2C1c1cc2ccccc2nc1Cl (centres undefined)
not listed: Staphylococcus aureus [20] | Staphylococcus aureus [21] | Pseudomonas aeruginosa [24]
Resistant: all other assays above

N#CC1=C(N)Oc2ccc3ccccc3c2C1n1ccc2ccccc21 (centres undefined)
not listed: Pseudomonas aeruginosa [24] | Staphylococcus aureus [25]
Resistant: all other assays above

N#CC1=C(N)Oc2ccc3ccccc3c2C1c1ccccc1 (centres undefined)
not listed: Pseudomonas aeruginosa [24] | Staphylococcus aureus [25]
Resistant: all other assays above

N#CC1=C(N)Oc2cc(O)ccc2C1c1ccc2c(c1)OCO2 (centres undefined)
not listed: Pseudomonas aeruginosa [24] | Staphylococcus aureus [25]
Resistant: all other assays above

N#CC1=C(N)Oc2cc(O)ccc2C1n1ccc2ccccc21 (centres undefined)
not listed: Pseudomonas aeruginosa [24] | Staphylococcus aureus [25]
Resistant: all other assays above

N#CC1=C(N)Oc2cc(O)ccc2C1c1cc2ccccc2nc1Cl (centres undefined)
not listed: Escherichia coli [16] | Pseudomonas aeruginosa [24] | Staphylococcus aureus [25]
Resistant: all other assays above
